Wee1 stabilizer – Wee1 degradation inhibitors, primary screen, cell-based, HeLa, Wee1K328M-luciferase, luminescence. hit rate 1.2% among 220,000. reporter increase, % at 5 µM. Wee1-like protein kinase (Homo sapiens), P30291. AID 1321, 2008. HeLa Luc-Wee1K328M stability; 100% = proteasome inhibitor MG132 effect;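 active = activation above the mean of all tested compounds plus 3 SD, set per screening run, cut at about 8.8% in these data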;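 note: cells exposed to compound for 20 h before luminescence read; 0% = DMSO alone and 100% = MG132 at 30 µM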
Target sequence (P30291 whole entry K328M): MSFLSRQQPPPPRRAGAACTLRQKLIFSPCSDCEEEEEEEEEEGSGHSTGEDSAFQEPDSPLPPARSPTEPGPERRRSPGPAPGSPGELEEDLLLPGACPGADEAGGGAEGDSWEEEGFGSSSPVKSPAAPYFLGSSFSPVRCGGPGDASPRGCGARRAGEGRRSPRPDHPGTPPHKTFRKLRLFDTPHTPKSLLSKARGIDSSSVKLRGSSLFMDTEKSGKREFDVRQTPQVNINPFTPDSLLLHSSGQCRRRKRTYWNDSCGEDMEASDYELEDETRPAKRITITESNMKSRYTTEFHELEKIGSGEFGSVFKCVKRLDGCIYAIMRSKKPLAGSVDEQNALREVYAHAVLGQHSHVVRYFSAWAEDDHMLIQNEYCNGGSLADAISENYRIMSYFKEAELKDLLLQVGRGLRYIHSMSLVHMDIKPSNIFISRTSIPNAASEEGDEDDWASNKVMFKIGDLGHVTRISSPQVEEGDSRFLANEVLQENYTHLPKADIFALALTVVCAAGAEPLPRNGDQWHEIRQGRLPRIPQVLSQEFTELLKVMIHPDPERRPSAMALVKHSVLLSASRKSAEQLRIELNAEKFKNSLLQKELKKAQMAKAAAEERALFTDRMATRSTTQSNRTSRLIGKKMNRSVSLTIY
Rad51 HR inh – human RAD51 strand exchange inhibitors, primary screen, biochemical, fluorescence; DNA repair protein RAD51 homolog 1 (Homo sapiens), Q06609; AID 1385, 2008; hit rate 0.085% among 200,000; hRad51 DNA strand exchange, fluorescence dequenching; inhibition, % at 10 µM;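 active = inhibition above 40% at the single screening dose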;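 note: 0% = DMSO control wells and 100% = blanks with heterologous ssDNA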
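Test system – preformed human Rad51 ssDNA filaments · Reagent – Donor/quencher-labelled 47-bp dsDNA substrate · Incubation – 37 °C 15-min filament assembly, 30-min compound preincubation, 15-min exchange · Signal – FRET fluorescence dequenching, excitation 485 nm, emission 520 nm · Read-out – percent inhibition from fluorescence, normalised to plate control and blank means · Benchmarks – plate control and blank wells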
CHOP inhibitor – inhibitors of CHOP promoter induction, primary screen, cell-based, unfolded protein response, luciferase reporter; CHO-K1 CHOP-promoter luciferase, tunicamycin-induced, 15-18 h; inhibition, % at 10 µM; hit rate 3.8% among 220,000; AID 2732, 2010;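 active = compounds that reduced the stress-induced luciferase reporter signal by more than about 70% of percent inhibition, limit read from the data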;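 note: 0% = tunicamycin plus vehicle and 100% = wells without tunicamycin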
PKD1 kinase inh – inhibitors of human PKD1 kinase, biochemical, fluorescence polarization; hit rate 0.056% among 200,000; Serine/threonine-protein kinase D1 (Homo sapiens), Q15139; inhibition, % (test concentration not listed); PKD1 kinase fluorescence polarization assay; AID 797, 2007
Lmaj promast – Leishmania major promastigote growth inhibition, primary screen. AID 1063, 2008. hit rate 9% among 200,000. Leishmania major promastigotes, resazurin fluorescence viability. inhibition, % at 10 µM;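 note: promastigotes grown with compound for 44 hours at 28 °C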
Arbovirus anti – antivirals against arbovirus infection, primary screen, cell-based, full library, 10K replicate subset. AID 1251, 2008. arbovirus infection cell-based antiviral screen. inhibition, % at 10 µM. hit rate 0.37% among 200,000; in the data active = inhibition above about 30%
Starred values were filed as active, the others as inactive; i = inactive; . = not tested or not shown. Sampled rows, rich in hits. Any-hit rate of the full collection: about 12%. Cut-off read from the data, not from the text of the source, unless noted: active = inhibition above about 50%; inactive = the rest.

SMILES | Wee1 stabilizer | Rad51 HR inh | CHOP inhibitor | PKD1 kinase inh | Lmaj promast | Arbovirus anti
O=C(NCc1ccco1)C1CCCN1S(=O)(=O)c1ccc2ccccc2c1 (stereo unspecified) | 4.1 | -10.2 | 10.8 | -3.3 | -2.5 | -7.1
Cc1c(NC(=O)CN2C(=O)NC(C)(c3ccccc3)C2=O)c(=O)n(-c2ccccc2)n1C (stereo unspecified) | 0.8 | . | 82.4* | -6.3 | -2.7 | -6.1
COC(=O)c1cc(Cl)c(NC(=O)c2ccc(C(C)(C)C)cc2)cc1OC | -2.0 | -5.7 | 89.4* | -1.3 | 4.1 | -6.4
COc1ccc(OC)c(NC(=O)c2cc(-c3ccc(C)cc3O)n[nH]2)c1 | 3.4 | 0.7 | 87.4* | 4.3 | -6.6 | 30.8*
Cc1cc(C)c(S(C)(=O)=O)c(NN)n1 | -3.0 | -7.9 | 9.4 | -0.1 | 3.6 | 7.4
O=C(CSc1n[nH]c(=O)[nH]c1=O)N/N=C/c1ccccc1 | 4.1 | -6.4 | 6.9 | 4.2 | 55.6* | -1.7
Cc1cc(C)cc(N=c2c([N+](=O)[O-])nn(-c3ccc4c(c3)OCCO4)n2O)c1 | -0.2 | 5.8 | 40.9 | -1.8 | 84.7* | -3.5
CCOC(=O)c1c(NC(=O)COC(=O)Cn2cnc3ccccc32)sc2c1CCC(C)C2 (stereo unspecified) | 4.3 | 19.3 | 71.9* | -0.7 | 3.2 | -23.2
CC(=O)Nc1cc(C(=O)NCc2ccco2)ccc1Sc1ccc(C)cc1 | 1.7 | -5.3 | 1.3 | -4.2 | 75.4* | -7.3
Cc1ccc(CNCCC2=CCCCC2)cc1 | 1.4 | -3.5 | 20.9 | -0.8 | 69.7* | -7.6
COc1ccc(-c2cc(C(=O)O)nc3ccc4ccccc4c23)cc1OC | -3.3 | 11.3 | -2.9 | 0.2 | -4.3 | 0.9
COc1ccc(/C=N/NC(=O)C2C(=O)NCC2c2ccccc2)c(OC)c1 (stereo unspecified) | -0.7 | 17.3 | 8.7 | 18.8 | -1.0 | -5.6
CCCn1c(NCCO)nc2ccccc21 | -1.3 | 3.0 | -3.0 | -8.7 | -4.1 | 0.5
CCN(CC)S(=O)(=O)c1ccc(C(=O)N(c2ccc(C)cc2)C2C=CS(=O)(=O)C2)cc1 (stereo unspecified) | -2.0 | -1.6 | -5.6 | 9.7 | 4.0 | 5.0
CC(=O)NNc1cc(C)nc(N)n1 | -1.1 | . | -8.7 | . | . | .
CCOC(=O)C1=C(NC(=S)NC(=O)c2ccccc2)c2ccccc2CC1(C)CC (stereo unspecified) | -3.5 | . | 47.7 | 3.0 | 17.2 | 26.7
CC(C(=O)Nc1ccc(S(=O)(=O)N2CCOCC2)cc1)N1C(=O)C2CC=CCC2C1=O (stereo unspecified) | 0.4 | . | -11.1 | -1.3 | -6.1 | 5.2
CS(=O)(=O)Nc1cccc(C2=NN(S(C)(=O)=O)C(c3ccccc3)C2)c1 (stereo unspecified) | 3.0 | 42.7* | 3.9 | 10.4 | -0.1 | 1.3
CS(=O)(=O)N1CCN(c2ccc(NC(=O)c3ccc([N+](=O)[O-])o3)cc2)CC1 | 2.3 | . | 56.5 | -0.5 | 94.7* | -30.3
CCOC(=O)c1sc(Nc2nc3c(OC)cccc3s2)cc1C | 2.4 | 0.6 | 44.1 | -9.3 | 69.0* | -36.0
CSCc1cc(N2CCCC2)nc(-c2ccccc2)n1 | 1.3 | 4.6 | -15.8 | -4.9 | 68.3* | 15.6
CCOC(=O)c1c(COc2ccccc2)oc2ccc(O)cc12 | -1.6 | 2.2 | . | 1.4 | -2.6 | 1.9
CCc1nnc(NC(=O)c2ccc(S(=O)(=O)N(CC)Cc3ccccc3)cc2)o1 | -4.5 | 0.8 | . | 3.7 | 98.5* | -15.1
CCc1ccc(OCC(=O)Nc2ccc(N3CCN(S(C)(=O)=O)CC3)cc2)cc1 | -3.0 | . | 1.6 | -2.1 | -3.6 | -3.2
CCOc1ccc(C2=Nc3ccc(Br)cc3C(c3ccc(N4CCOCC4)cc3)=NN2)cc1 | 2.9 | 1.8 | -9.5 | -5.4 | 21.5 | 18.7
SMILES | Wee1 stabilizer | Rad51 HR inh | CHOP inhibitor | PKD1 kinase inh | Lmaj promast | Arbovirus anti
Cc1cc(C)c2c(N)c(C(=O)NCC3CCCCC3)sc2n1 | 1.3 | 7.0 | 14.0 | 2.4 | 76.9* | 0.8
COc1ccc([N+](=O)[O-])cc1NC(=O)Cc1ccc(Cl)cc1 | 2.5 | . | 20.3 | -6.6 | 47.9 | 3.5
CC1(C)C(CSc2nc3ccccc3[nH]2)C1(Cl)Cl (stereo unspecified) | 3.8 | . | 5.4 | 9.2 | 73.8* | 1.3
C=CCn1c(SCC(N)=O)nnc1-c1cccc(Br)c1 | -3.6 | -1.5 | 22.1 | -3.7 | -2.0 | 5.9
CCCn1c(C)nc2c(c1=O)c1nc3ccccc3nc1n2CCC1=CCCCC1 | 1.4 | -5.8 | 89.4* | 4.1 | 27.8 | -21.0
COc1ccc(S(=O)(=O)NCCN2CCNC2=O)cc1OC | -1.5 | . | 16.1 | . | . | .
CCc1ccc(-c2csc(-c3c[nH]c4ccccc34)n2)cc1 | 2.5 | 8.1 | 86.4* | 6.1 | 4.2 | 7.3
O=C(N/N=C\c1cc(Br)cs1)C1COc2ccccc2O1 (stereo unspecified) | 4.8 | -6.2 | 79.9* | -5.2 | 52.9* | -4.2
CCOc1ccccc1CN1CCN(Cc2csc(C(C)=O)c2)CC1CCO (stereo unspecified) | 0.6 | 8.8 | 24.6 | 2.0 | 72.5* | -3.1
COc1cc(/C=N/n2cnnc2)ccc1OCc1ccccc1 | 2.3 | -2.6 | -12.1 | -1.9 | 80.3* | -1.5
S=C(Nc1ccc(Br)cc1)N1CCn2cccc2C1c1cccnc1 (stereo unspecified) | 4.0 | 7.6 | 29.9 | -1.5 | 96.1* | 19.9
Cc1c(O)nc(SCC(=O)Nc2ccc3c4c(cccc24)CC3)n(-c2ccc(F)cc2)c1=O | -0.7 | 3.2 | 16.4 | -9.6 | 28.7 | 12.0
Cc1occc1C(=O)N=Nc1c(O)n(C)c2ccccc12 | 4.9 | 9.5 | 41.6 | -13.7 | 70.7* | -6.8
C=CCn1c(C)cc(-c2csc(NC)n2)c1C | -0.5 | -43.4 | -7.2 | 0.9 | 96.1* | 13.4
NS(=O)(=O)c1cccc(NC(=O)Cc2ccc(Cl)c(Cl)c2)c1 | -3.8 | 4.0 | 3.4 | 5.2 | 4.5 | 12.6
COc1ccc(C(c2nnnn2C2CCCC2)N2CCC(C)CC2)cc1 (stereo unspecified) | -3.2 | . | 82.9* | -3.2 | 89.7* | -5.7
COc1cc(/C=N/NC(=O)C(=O)/C=C2\NC(C)(C)Cc3ccccc32)ccc1O | -1.1 | 10.8 | 12.2 | . | . | .
O=C(Nc1ccccc1Cl)Oc1ccc(-c2ccccc2)cc1 | 1.9 | -3.2 | 7.0 | . | . | .
COC(=O)Cc1ccc(NC(=S)Nc2ccccn2)cc1 | 0.9 | . | 73.2* | -9.7 | -0.2 | 2.6
COc1ccc(Cl)c(OC)c1C(=O)NC(=O)Nc1c(F)cc(F)cc1F | -2.2 | . | -8.4 | . | . | .
CCCCCCn1c(SCCCC)nc2c1c(=O)[nH]c(=O)n2C | 4.1 | 2.7 | 8.8 | -2.1 | 12.8 | -23.0
COc1ccc2[nH]c3c(NCc4ccco4)ncnc3c2c1 | 7.2 | -6.0 | -15.4 | -1.0 | 51.0* | -7.0
Cc1ccc(-c2csc(=S)n2CC(=O)OCC(=O)NCc2ccco2)cc1 | -0.6 | -5.8 | -18.1 | -3.3 | 17.7 | -3.9
C/C(O)=c1/cnc2nc3ccccc3n2c1=O | -2.5 | 5.1 | -3.7 | -11.3 | -8.3 | 9.7

Compound activity deposited in PubChem by several laboratories.
